From publication PMC3253265 (Immunity, 2011)

Experiments:
42F3 TCR [1] = assay: SPR; format: binding, mouse; details: sc H2-L^d constructs
42F3 T cells [2] = assay: p3A1 antagonist assay; format: cell-based; details: 42F3 T cells stimulated with 100nM p4B3, range of p3A1 concentrations, same APC
Procedure, shortened: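 Antagonism assay: 42F3 hybridoma cells were stimulated with an agonist peptide at 100nM. The test peptide was added over a range of concentrations, and IL-2 production was read by ELISA. Anti-CD3 (2C11) and/or native peptide served as IL-2 sensitivity controls. No peptide and an irrelevant H2-Ld MCMV epitope controlled for peptide-independent IL-2.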

[3] = tested on: 42F3 TCR on CD8αβ− 42F3 T cells; format: binding
Procedure, shortened: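 42F3 hybridoma transfectants supplied the TCR. RBCs were biotinylated with biotin-X-NHS and then bound to streptavidin. Borosilicate beads were cleaned, silanized and reacted with streptavidin-maleimide. Both carried […] biotin-tagged single-chain H2-Ld-peptide complexes, the same ones used for SPR. Flow cytometry measured site densities of TCR on cells and pMHC on RBC or beads. Micropipette adhesion frequency and thermal fluctuation assays were run.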

42F3 T cells [4] = assay: Fluorescent sc H2-L^d-tetramer staining of 42F3 T cells; format: cell-based
42F3 T cells [5] = format: cell-based; details: recombinant H2-L^d-Ig dimers, CD8+ 42F3 T cells, IL-2 release
Procedure, shortened: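 CD8+ 42F3 hybridoma transfectants were stimulated with recombinant H2-Ld-Ig dimers loaded with peptide instead of APC-presented peptide. IL-2 release was read by ELISA. Anti-CD3 (2C11) and/or native peptide controlled IL-2 sensitivity. No-peptide and irrelevant H2-Ld MCMV epitope controls covered peptide-independent IL-2.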

42F3 TCR [6] = assay: Fluorescent 42F3-tetramer staining of peptide-loaded APCs; format: cell-based
Procedure, shortened: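 Tetramers were made by complexing C-terminally biotinylated recombinant 42F3 TCR with PE-labelled streptavidin. They were used to stain peptide-loaded APCs, with fluorescence read by flow cytometry. Staining was compared against SPR-derived 3D affinities of the pMHC ligands.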

42F3 T cells [7] = format: cell-based; details: CD8+ and CD8− 42F3 T cell lines, peptide-loaded APCs, up to 100μM peptide

## SPLDSLWWI [p3A1]
42F3 TCR [1]
  SPR derived 3D affinity (KA), rank among the peptides: highest affinity
42F3 T cells [2]
  effect on agonist (p4B3) induced activation: not influenced
[3]
  2D-Ackon: weak
[3]; H2-L^d-peptide
  2D-koff, rank among the peptides: slowest 2D-koff
42F3 T cells [4]
  H2-L^d-peptide-tetramer staining of 42F3 T cells: did not stain
42F3 T cells [5]
  stimulation of 42F3 T cells by peptide-loaded H2-L^d-Ig dimers: failed to stimulate
42F3 TCR [6]
  42F3-tetramer staining of peptide-loaded APCs: stain
42F3 T cells [7]
  IL-2 response: failed to induce a strong IL-2 response
